Screens as filed in PubChem BioAssay.
Tb MetRS inh = blocks T. brucei methionyl-tRNA synthetase activity; AID 624268; inhibition, % at 11.9 µM; actives 0.4% (n = 360,000); purified T. brucei MetRS, ATP depletion, Kinase-Glo luminescence;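 active means inhibition above a per-plate cutoff of the control wells' mean inhibition plus 3 SD, cut at about 5.5% in these data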
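Test system – parasite MetRS enzyme · Reagent – substrates ATP, L-methionine and bulk Escherichia coli tRNA · Doses – 11.9 µM compound single dose, 0.9% DMSO · Times – 15 min enzyme-compound preincubation, 2 h reaction, 10 min detection, 25 °C · Signal – Kinase-Glo luminescence, ATP depletion format · Controls – DMSO-only wells as low control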
NALP1 yeast inh = inhibitors of NALP1 inflammasome in yeast | S. cerevisiae NALP1/ASC/caspase-1 growth, X-gal OD620, 72 h | inhibition, % at 10 µM | AID 2071 | actives 0.61% (n = 280,000); in the data active means inhibition mostly above about 24%, no sharp cut-off; inactive means mostly below about 32%
Bfl-1 A1 inh = inhibitors of the anti-apoptotic protein A1, read as caspase activation | MEF A1-2A-BIM cells, Caspase-Glo 3/7 luminescence, 3 h; percent of clofoctol response, vehicle zero | caspase activation, % (no concentration beside the values) | actives 0.066% (n = 330,000) | AID 2462;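 active means over half of replicate activation scores above 10%, or exactly half above 10 with the replicate mean above 10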
MC4R ag barr = agonists of human melanocortin 4 receptor (MC4R) beta-arrestin; P32245; U2OS MC4R beta-arrestin complementation, luminescence; percent of melanotan II response, DMSO zero; activation, % at 8.9 µM; actives 0.98% (n = 360,000);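 active means activation above a per-plate cutoff, the mean activation of sample wells on that plate plus 3 SD, cut at about 8% in these data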
Target sequence (P32245 whole entry, looked up): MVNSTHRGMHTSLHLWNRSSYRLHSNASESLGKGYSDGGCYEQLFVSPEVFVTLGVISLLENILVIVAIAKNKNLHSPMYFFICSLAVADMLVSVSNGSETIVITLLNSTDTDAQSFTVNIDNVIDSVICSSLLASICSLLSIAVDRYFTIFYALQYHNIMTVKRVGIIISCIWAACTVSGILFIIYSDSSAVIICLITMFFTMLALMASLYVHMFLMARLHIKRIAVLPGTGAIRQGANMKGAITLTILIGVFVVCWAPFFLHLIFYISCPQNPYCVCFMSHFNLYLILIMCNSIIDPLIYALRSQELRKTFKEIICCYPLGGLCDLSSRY
NLRP3 yeast inh = NALP3 inhibition in yeast | Yeast reconstituted NLRP3/ASC/caspase-1, beta-gal luminescence, 24 h | inhibition, % at 10 µM | actives 0.39% (n = 330,000) | AID 2825;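 active means inhibition of 50% or more; inactive means inhibition below 50%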
MC4R antagonist = antagonists of human melanocortin 4 receptor (MC4R); P32245; MC4R-expressing cells, MTII-stimulated cAMP, LANCE TR-FRET; inhibition, % at 6.5 µM; actives 0.48% (n = 360,000); AID 540295;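 active means inhibition above its plate's cutoff, the mean of tested wells on that plate plus 3 SD, cut at about 29% in these data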
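Assay system: U2OS cells stably expressing human melanocortin 4 receptor (MC4R) / Dosing: 6.5 µM / Timing: compound 30 min, challenge 1 h, detection 1 h / Measured by: Eu-cAMP/anti-cAMP TR-FRET, emission 671 nm / Replicates: singlicate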
NALP3 confirm = confirmation of NALP3 inhibitors in yeast. yeast expressing human NALP3, luminescence. inhibition, % at 10 µM. actives 81% (n = 1,300). shares compounds with NLRP3 yeast inh; in the data active means inhibition above about 48%
Casp1-ASC yeast = counter-screen for NALP3 inhibitors: yeast caspase-1-ASC. shares compounds with NLRP3 yeast inh. yeast expressing Caspase-1-ASC, luminescence counter screen. inhibition, % at 10 µM. actives 66% (n = 1,000)
NALP3 yeast rt = confirmation retest of NALP3 inhibitors in yeast. inhibition, % at 10 µM. AID 488794. yeast expressing human NALP3, luminescence read-out. actives 53% (n = 1,000). shares compounds with NLRP3 yeast inh
A number is an active result. Compounds with a hit are over-represented: about 2.5% of the library has one in this group of screens. Unless noted, no stated cut-off is given here; in the data, active means inhibition above about 50%; inactive means the rest.

For COc1ccc(NC(=O)C2CCN(S(=O)(=O)c3cccs3)CC2)cc1OC the results were Tb MetRS inh inactive, Bfl-1 A1 inh inactive, MC4R ag barr inactive, NLRP3 yeast inh inactive and MC4R antagonist inactive.
Screening COc1ccc(/C=C/C(=O)c2ccc(Cl)s2)cc1O returned Tb MetRS inh inactive, NALP1 yeast inh inactive, Bfl-1 A1 inh inactive, MC4R ag barr inactive, NLRP3 yeast inh 54.0, MC4R antagonist inactive, NALP3 confirm 70.2, Casp1-ASC yeast inactive and NALP3 yeast rt inactive.
`Nc1ccn([C@@H]2O[C@H](CNC(=O)[C@@H](N)CSCc3ccccc3)[C@@H](O)[C@H]2O)c(=O)n1` gave Tb MetRS inh inactive, MC4R ag barr inactive and MC4R antagonist inactive.
Cc1noc(C)c1NC(=O)N(C)C[C@@H]1Oc2ccc(NC(=O)CCC(F)(F)F)cc2CC(=O)N([C@@H](C)CO)C[C@@H]1C was read as Tb MetRS inh inactive, Bfl-1 A1 inh inactive, MC4R ag barr inactive, NLRP3 yeast inh inactive and MC4R antagonist inactive.
For CCN(CC)S(=O)(=O)c1cccc(C(=O)NC(C(=O)NNC(=O)c2ccccc2F)C(C)C)c1 (centres undefined) the results were Tb MetRS inh inactive, MC4R ag barr inactive and MC4R antagonist inactive.
Screening COc1cccc(CN(C)S(=O)(=O)c2c(C)noc2C)c1OC returned Tb MetRS inh inactive, MC4R ag barr inactive, NLRP3 yeast inh inactive and MC4R antagonist inactive.
`O=C(Nc1ccc2oc(-c3ccncc3)nc2c1)c1cccs1` gave Tb MetRS inh inactive, NALP1 yeast inh inactive, Bfl-1 A1 inh inactive, MC4R ag barr inactive, NLRP3 yeast inh 58.6, MC4R antagonist inactive, NALP3 confirm 84.0, Casp1-ASC yeast 66.3 and NALP3 yeast rt 65.6.
COc1ccc(S(=O)(=O)N(C)C[C@H]2Oc3c(NS(=O)(=O)c4ccc(F)cc4)cccc3C(=O)N([C@H](C)CO)C[C@@H]2C)cc1 was read as Tb MetRS inh inactive, Bfl-1 A1 inh inactive, MC4R ag barr inactive, NLRP3 yeast inh inactive and MC4R antagonist inactive.
`Cc1cc(O)c(-c2cc(C(=O)NCCc3ccc(S(N)(=O)=O)cc3)[nH]n2)cc1C` gave Tb MetRS inh inactive, Bfl-1 A1 inh inactive, MC4R ag barr inactive, NLRP3 yeast inh inactive and MC4R antagonist inactive.
`O=C1c2ccsc2SCCN1Cc1ccccc1` gave Tb MetRS inh inactive, NALP1 yeast inh inactive, Bfl-1 A1 inh inactive, MC4R ag barr inactive, NLRP3 yeast inh 58.0, MC4R antagonist inactive, NALP3 confirm inactive, Casp1-ASC yeast inactive and NALP3 yeast rt inactive.
`CCN(CC)S(=O)(=O)c1cc(OC)c(Cl)cc1Cl` gave Tb MetRS inh inactive, NALP1 yeast inh inactive, Bfl-1 A1 inh inactive, MC4R ag barr inactive, NLRP3 yeast inh 55, MC4R antagonist inactive, NALP3 confirm 64, Casp1-ASC yeast 53 and NALP3 yeast rt 50.
For CC(C)C(=O)N1CCCCCCN1C(=O)C(C)C the results were Tb MetRS inh inactive, MC4R ag barr inactive and MC4R antagonist inactive.
`C=CCOc1ccc(/C=C/C(=O)OCC(=O)N2CCN(C(C)=O)CC2)cc1` gave Tb MetRS inh inactive, Bfl-1 A1 inh inactive, MC4R ag barr inactive, NLRP3 yeast inh inactive and MC4R antagonist inactive.
`Cc1ccc(NCC2(N=Cc3ccccc3)OC(CO)C(O)C2O)cc1` (centres undefined) gave Tb MetRS inh inactive, MC4R ag barr inactive and MC4R antagonist inactive.
Screening Nc1nc(-c2ccccc2)c(-c2ccc([N+](=O)[O-])cc2)s1 returned Tb MetRS inh inactive, NALP1 yeast inh inactive, Bfl-1 A1 inh inactive, MC4R ag barr inactive, NLRP3 yeast inh 95, MC4R antagonist inactive, NALP3 confirm 98, Casp1-ASC yeast 98 and NALP3 yeast rt 95.
